The values below come from ChEMBL document CHEMBL2396575, “Curcumin-I Knoevenagel's condensates and their Schiff's bases as anticancer agents: synthesis, pharmacological and simulation studies” (Bioorg Med Chem, 2013).

Data set [1] concerns MCF7. In words: Anticancer activity against wild-type human MCF7 cells assessed as cell viability at 0.01 ug/mL after 24 hrs by MTT assay relative to control. Type of data set: functional. The settings on record: MCF7, 24 h, read-out: Activity. The method in brief: (§1)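 MCF-7 cells grown in low-glucose DMEM with 10% FBS plus antibiotic/antimycotic. Seeded at 2×10^3 cells/well, incubated 24 h at 37 °C in humidified 5% CO2, then exposed to test compounds for 24 h. Cells washed with PBS, given MTT for 4 h at 37 °C, formazan dissolved in DMSO, absorbance read at 570 nm. Viability taken as the ratio of treated to blank.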
On the technique in general: Tetrazolium assays rely on reduction of a dye to a coloured formazan, in cell work by metabolically active cells.

Data set [2] can be described thus: Hemolytic activity in rabbit RBC at 100 ug/mL after 3 hrs by colorimetric assay relative to control. Type of data set: ADME, cell-based, Oryctolagus cuniculus, Erythrocyte. The settings on record: rabbit red blood cells (RBC), read-out: Activity. The method in brief: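 Rabbit whole blood diluted 0.1 mL in 0.9 mL PBS, incubated with test compound at 37 °C for 3 h, then centrifuged at 3800 rpm for 15 min. Supernatant mixed with Drabkin's reagent for 15 min, cyanmethemoglobin read at 540 nm against a hemoglobin standard curve. Compound absorbance at 540 nm subtracted. Saline served as negative control, distilled water as positive.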

For data set [3], the system named is DNA. The data set can be described thus: Binding affinity to calf thymus DNA assessed as hypochromicity by UV-vis spectroscopic analysis relative to control. The data set is classed as nucleic-acid assay. More on the design: concentration or dose not given beside the values. As to conditions: Bos taurus. The method in brief:
(§2)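 Ct-DNA stock in tris–HCl pH 7.2–7.3, stored at 4 °C, used within 4 days; A260/A280 ≥1.8. DNA concentration from ε260 6600 M⁻¹ cm⁻¹. Compound dissolved in methanol (2.0×10^-4 M) and titrated with DNA (0.3–2.1 ×10^-4) in tris–HCl, UV–vis spectra recorded after each addition. Kb from modified Benesi–Hildebrand (Wolfe) equation.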

The test system of data set [4] is MCF7. The data set can be described thus: Anticancer activity against wild-type human MCF7 cells assessed as cell viability at 1 ug/mL after 24 hrs by MTT assay relative to control. The data set is classed as functional. The settings on record: MCF7, 24 h, read-out: Activity. The procedure, abridged:
as §1

In data set [5] the test system is DNA. In words: Binding affinity to calf thymus DNA by Benessi-Hilderbrand equation. Type of data set: nucleic-acid assay. The settings on record: Bos taurus. The procedure, abridged: as §2
For data set [6], the system named is MCF7. In words: Anticancer activity against wild-type human MCF7 cells assessed as cell viability at 0.0001 ug/mL after 24 hrs by MTT assay relative to control. Type of data set: functional. As to conditions: MCF7, 24 h, read-out: Activity. The procedure, abridged: as §1
Data set [7] concerns MCF7. The data set can be described thus: Anticancer activity against wild-type human MCF7 cells assessed as cell viability at 0.001 ug/mL after 24 hrs by MTT assay relative to control. The data set is classed as functional. As to conditions: MCF7, 24 h, read-out: Activity. The method in brief:
as §1

For data set [8], the system named is MCF7. In words: Anticancer activity against wild-type human MCF7 cells assessed as cell viability at 0.1 ug/mL after 24 hrs by MTT assay relative to control. As to conditions: MCF7, 24 h, read-out: Activity. The data set is classed as functional. The procedure, abridged:
as §1

As for `COc1cc(/C=C/C(=N\NC(N)=O)C(=Cc2cn(-c3ccccc3)nc2-c2ccc(Cl)cc2)C(/C=C/c2ccc(O)c(OC)c2)=N/NC(N)=O)ccc1O`, in the data set on MCF7 [1], the viability at 0.01 µg/mL was 81%. In data set [2], the hemolysis at 3 h, 100 ug/mL came out at 17%. Also, in the data set on DNA [3], the Activity was found to be 11%. Besides, the viability at 1 µg/mL in the data set with MCF7 [4] was found to be 74%. In addition, the Kb in the data set with DNA [5] is 8.1 ×10⁵ /M. For the same compound, in the data set on MCF7 [6], the viability at 0.0001 µg/mL stood at 87%. In addition, the viability at 0.001 µg/mL in the data set with MCF7 [7] worked out at 81%. The viability at 0.1 µg/mL in the data set with MCF7 [8] is 78%.

As for `COc1cccc2c1C(=O)c1c(O)c3c(c(O)c1C2=O)C[C@@](O)(C(=O)CO)C[C@@H]3O[C@H]1C[C@H](N)[C@H](O)[C@H](C)O1` [DOXORUBICIN], the hemolysis at 3 h, 100 ug/mL in data set [2] turned out to be 42%.

As to `O=Cc1cn(-c2ccccc2)nc1-c1cccc([N+](=O)[O-])c1`, the viability at 0.01 µg/mL with MCF7 [1] is 89%. In data set [2], the hemolysis at 3 h, 100 ug/mL stood at 10%. The Activity in the data set on DNA [3] is 5.2%. In the data set on MCF7 [4], the viability at 1 µg/mL was found to be 75%. For the same compound, the Kb with DNA [5] came to 2.5 ×10³ /M. In addition, in the data set with MCF7 [6], the viability at 0.0001 µg/mL is 89%. For the same compound, in the data set with MCF7 [7], the viability at 0.001 µg/mL was found to be 89%. For the same compound, the viability at 0.1 µg/mL in the data set on MCF7 [8] was found to be 86%.

Take `O=Cc1cn(-c2ccccc2)nc1-c1ccc(Cl)cc1`: in the data set with MCF7 [1], the viability at 0.01 µg/mL worked out at 98%. For the same compound, the hemolysis at 3 h, 100 ug/mL in data set [2] turned out to be 9%. Further, in the data set with DNA [3], the Activity is 5.6%. Moreover, the viability at 1 µg/mL in the data set on MCF7 [4] was 59%. This compound also gave a Kb with DNA [5] of 7.6 ×10⁴ /M. Besides, the viability at 0.0001 µg/mL in the data set on MCF7 [6] is 100%. Also, in the data set with MCF7 [7], the viability at 0.001 µg/mL is 98%. For the same compound, in the data set with MCF7 [8], the viability at 0.1 µg/mL stood at 90%.

In the case of `COc1cc(/C=C/C(=N\NC(N)=O)C(=Cc2cn(-c3ccccc3)nc2-c2ccccc2O)C(/C=C/c2ccc(O)c(OC)c2)=N/NC(N)=O)ccc1O`, the viability at 0.01 µg/mL in the data set on MCF7 [1] turned out to be 91%. Also, the hemolysis at 3 h, 100 ug/mL in data set [2] worked out at 25%. Besides, in the data set on DNA [3], the Activity was 10%. Moreover, the viability at 1 µg/mL with MCF7 [4] stood at 87%. The compound also gave a Kb in the data set on DNA [5] of 3 ×10⁴ /M. The viability at 0.0001 µg/mL in the data set on MCF7 [6] was 92%. Further, the viability at 0.001 µg/mL in the data set with MCF7 [7] is 91%. Besides, in the data set on MCF7 [8], the viability at 0.1 µg/mL stood at 86%.

On to `O=Cc1cn(-c2ccccc2)nc1-c1ccc([N+](=O)[O-])cc1`, for which the viability at 0.01 µg/mL in the data set on MCF7 [1] turned out to be 86%. Moreover, in data set [2], the hemolysis at 3 h, 100 ug/mL came out at 7%. In the data set on DNA [3], the Activity was 7.7%. The viability at 1 µg/mL in the data set on MCF7 [4] was 80%. The same compound registered a Kb in the data set on DNA [5] of 1.9 ×10³ /M. Further, in the data set with MCF7 [6], the viability at 0.0001 µg/mL worked out at 106%. In addition, the viability at 0.001 µg/mL with MCF7 [7] turned out to be 97%. Moreover, the viability at 0.1 µg/mL in the data set on MCF7 [8] was found to be 96%.

As to `O=Cc1cn(-c2ccccc2)nc1-c1ccccc1O`, the viability at 0.01 µg/mL in the data set with MCF7 [1] was 92%. Further, the hemolysis at 3 h, 100 ug/mL in data set [2] amounted to 18%. In addition, in the data set with DNA [3], the Activity came to 6.2%. For the same compound, the viability at 1 µg/mL in the data set with MCF7 [4] was found to be 79%. The Kb with DNA [5] came to 1.4 ×10³ /M. Moreover, the viability at 0.0001 µg/mL in the data set with MCF7 [6] is 96%. Also, the viability at 0.001 µg/mL with MCF7 [7] was 97%. The viability at 0.1 µg/mL in the data set on MCF7 [8] is 73%.

Take `COc1cc(/C=C/C(=O)C(=Cc2cn(-c3ccccc3)nc2-c2ccc(Cl)cc2)C(=O)/C=C/c2ccc(O)c(OC)c2)ccc1O`: in the data set with MCF7 [1], the viability at 0.01 µg/mL is 75%. In addition, the hemolysis at 3 h, 100 ug/mL in data set [2] is 16%. Besides, the Activity in the data set with DNA [3] amounted to 8.1%. For the same compound, the viability at 1 µg/mL with MCF7 [4] is 65%. The Kb in the data set on DNA [5] is 7.8 ×10⁵ /M. The viability at 0.0001 µg/mL with MCF7 [6] was 95%. For the same compound, the viability at 0.001 µg/mL in the data set on MCF7 [7] was found to be 81%. Besides, the viability at 0.1 µg/mL in the data set with MCF7 [8] worked out at 72%.

With `COc1cc(/C=C/C(=O)C(=Cc2cn(-c3ccccc3)nc2-c2cccc([N+](=O)[O-])c2)C(=O)/C=C/c2ccc(O)c(OC)c2)ccc1O`, the viability at 0.01 µg/mL in the data set on MCF7 [1] stood at 88%. In addition, the hemolysis at 3 h, 100 ug/mL in data set [2] amounted to 14%. Also, in the data set with DNA [3], the Activity is 29%. Also, the viability at 1 µg/mL with MCF7 [4] came out at 70%. This compound also yielded a Kb in the data set on DNA [5] of 9.4 ×10⁴ /M. Further, the viability at 0.0001 µg/mL in the data set with MCF7 [6] worked out at 99%. Besides, the viability at 0.001 µg/mL with MCF7 [7] stood at 96%. Besides, the viability at 0.1 µg/mL in the data set on MCF7 [8] worked out at 85%.

In the case of `COc1cc(/C=C/C(=N\NC(N)=O)C(=Cc2cn(-c3ccccc3)nc2-c2ccc([N+](=O)[O-])cc2)C(/C=C/c2ccc(O)c(OC)c2)=N/NC(N)=O)ccc1O`, the viability at 0.01 µg/mL in the data set with MCF7 [1] was found to be 95%. Moreover, in data set [2], the hemolysis at 3 h, 100 ug/mL was determined as 11%. In addition, the Activity in the data set on DNA [3] was 8%. The viability at 1 µg/mL with MCF7 [4] turned out to be 98%. This compound also showed a Kb with DNA [5] of 2.6 ×10⁴ /M. The viability at 0.0001 µg/mL in the data set on MCF7 [6] is 110%. Further, in the data set with MCF7 [7], the viability at 0.001 µg/mL came to 105%. In the data set on MCF7 [8], the viability at 0.1 µg/mL came out at 92%.

In the case of `COc1cc(/C=C/C(=O)C(=Cc2cn(-c3ccccc3)nc2-c2ccccc2O)C(=O)/C=C/c2ccc(O)c(OC)c2)ccc1O`, in the data set with MCF7 [1], the viability at 0.01 µg/mL amounted to 93%. The hemolysis at 3 h, 100 ug/mL in data set [2] is 20%. Further, the Activity in the data set with DNA [3] was found to be 13%. For the same compound, the viability at 1 µg/mL with MCF7 [4] was 88%. For the same compound, in the data set with DNA [5], the Kb is 2.1 ×10⁴ /M. In addition, the viability at 0.0001 µg/mL with MCF7 [6] worked out at 100%. The viability at 0.001 µg/mL with MCF7 [7] amounted to 97%. In addition, the viability at 0.1 µg/mL with MCF7 [8] is 91%.

Consider `COc1cc(/C=C/C(=O)C(=Cc2cn(-c3ccccc3)nc2-c2ccc([N+](=O)[O-])cc2)C(=O)/C=C/c2ccc(O)c(OC)c2)ccc1O`, for which, in the data set on MCF7 [1], the viability at 0.01 µg/mL is 95%. Moreover, in data set [2], the hemolysis at 3 h, 100 ug/mL turned out to be 10%. Moreover, the Activity in the data set with DNA [3] was found to be 12.3%. For the same compound, the viability at 1 µg/mL with MCF7 [4] was 90%. The same compound had a Kb in the data set with DNA [5] of 1.4 ×10⁴ /M. In the data set with MCF7 [6], the viability at 0.0001 µg/mL is 98%. Further, in the data set with MCF7 [7], the viability at 0.001 µg/mL turned out to be 98%. For the same compound, in the data set with MCF7 [8], the viability at 0.1 µg/mL came to 92%.

For the compound `COc1cc(/C=C/C(=N\NC(N)=O)C(=Cc2cn(-c3ccccc3)nc2-c2cccc([N+](=O)[O-])c2)C(/C=C/c2ccc(O)c(OC)c2)=N/NC(N)=O)ccc1O`, the viability at 0.01 µg/mL in the data set on MCF7 [1] is 86%. The hemolysis at 3 h, 100 ug/mL in data set [2] turned out to be 16%. The Activity with DNA [3] was determined as 9%. Moreover, the viability at 1 µg/mL in the data set with MCF7 [4] came out at 67%. In addition, in the data set with DNA [5], the Kb is 9.1 ×10⁴ /M. Also, the viability at 0.0001 µg/mL in the data set on MCF7 [6] worked out at 91%. Moreover, the viability at 0.001 µg/mL with MCF7 [7] turned out to be 89%. The viability at 0.1 µg/mL with MCF7 [8] is 68%.
